Measurements as given in ChEMBL document CHEMBL1649314, “Experimental murine scedosporiosis: histopathology and azole treatment” (2010).
Active and inactive are the calls of the source.

Legend:
[1] = system: Scedosporium boydii; assay: Antifungal activity against Scedosporium boydii FMR 6694 infected in immunosuppressed OF1 mouse assessed as reduction in brain fungal burden at 40 mg/kg, po BID administered 24 hrs postinfection for 10 days measured after 20 days; assay type: functional, organism-based; parameters: dose 40 mg/kg
[2] = system: Scedosporium boydii; assay: Antifungal activity against Scedosporium boydii FMR 6694 infected in immunosuppressed OF1 mouse assessed as prolonged survival of mouse at 20 mg/kg, po BID administered 24 hrs postinfection for 10 days measured after 20 days; assay type: functional, organism-based; parameters: dose 20 mg/kg
Method in brief: (§1)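 Male OF1 mice, groups of 10, immunosuppressed 1 day before infection with cyclophosphamide 200 mg/kg i.p. plus 5-fluorouracil 150 mg/kg i.v. Infected i.v. via tail vein with 1 × 10^4 CFU in 0.2 ml saline. Oral treatment began 24 h post-challenge for 10 days. Mice checked daily for 20 days. Survival by Kaplan-Meier, compared by log rank test.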

[3] = system: Scedosporium boydii; assay: Antifungal activity against Scedosporium boydii FMR 8627 infected in immunosuppressed OF1 mouse assessed as reduction in brain fungal burden at 20 mg/kg, po BID administered 24 hrs postinfection for 10 days measured after 20 days; assay type: functional, organism-based; parameters: dose 20 mg/kg
[4] = system: Scedosporium aurantiacum; assay: Antifungal activity against Scedosporium aurantiacum IHEM 15458 infected in immunosuppressed OF1 mouse assessed as reduction in kidney fungal burden at 20 mg/kg, po BID administered 24 hrs postinfection for 10 days measured after 20 days; assay type: functional, organism-based; parameters: dose 20 mg/kg
[5] = system: Scedosporium aurantiacum; assay: Antifungal activity against Scedosporium aurantiacum IHEM 15458 infected in immunosuppressed OF1 mouse assessed as reduction in brain fungal burden at 20 mg/kg, po BID administered 24 hrs postinfection for 10 days measured after 20 days; assay type: functional, organism-based; parameters: dose 20 mg/kg
[6] = Antifungal activity against Scedosporium aurantiacum CBS 116910 infected in immunosuppressed OF1 mouse assessed as prolonged survival of mouse at 20 mg/kg, po BID administered 24 hrs postinfection for 10 days measured after 20 days; assay type: functional, organism-based; parameters: dose 20 mg/kg; method in brief: as §1
[7] = system: Scedosporium aurantiacum; assay: Antifungal activity against Scedosporium aurantiacum IHEM 15458 infected in immunosuppressed OF1 mouse assessed as reduction in brain fungal burden at 40 mg/kg, po BID administered 24 hrs postinfection for 10 days measured after 20 days; assay type: functional, organism-based; parameters: dose 40 mg/kg
[8] = system: Scedosporium boydii; assay: Antifungal activity against Scedosporium boydii FMR 8627 infected in immunosuppressed OF1 mouse assessed as reduction in brain fungal burden at 40 mg/kg, po BID administered 24 hrs postinfection for 10 days measured after 20 days; assay type: functional, organism-based; parameters: dose 40 mg/kg
[9] = system: Scedosporium boydii; assay: Antifungal activity against Scedosporium boydii FMR 6694 infected in immunosuppressed OF1 mouse assessed as reduction in kidney fungal burden at 20 mg/kg, po BID administered 24 hrs postinfection for 10 days measured after 20 days; assay type: functional, organism-based; parameters: dose 20 mg/kg
[10] = system: Scedosporium boydii; assay: Antifungal activity against Scedosporium boydii FMR 8627 infected in immunosuppressed OF1 mouse assessed as reduction in kidney fungal burden at 10 mg/kg, po BID administered 24 hrs postinfection for 10 days measured after 20 days; assay type: functional, organism-based; parameters: dose 10 mg/kg
[11] = system: Scedosporium boydii; assay: Antifungal activity against Scedosporium boydii FMR 8627 infected in immunosuppressed OF1 mouse assessed as prolonged survival of mouse at 10 mg/kg, po BID administered 24 hrs postinfection for 10 days measured after 20 days; assay type: functional, organism-based; parameters: dose 10 mg/kg
Method in brief: (§2)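 Male OF1 mice were immunosuppressed 1 day before infection with cyclophosphamide 200 mg/kg i.p. plus 5-fluorouracil 150 mg/kg i.v. They were infected i.v. via a lateral tail vein with 1 × 10^4 CFU/mouse in 0.2 ml saline. Oral dosing was 10 or 20 mg/kg twice daily, or 20 or 40 mg/kg once daily (those mice and controls drank grapefruit juice from day −3). Dosing ran 24 h post-challenge for 10 days; 10 mice/group; observed daily to day 20; Kaplan-Meier with log rank test.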

[12] = system: Scedosporium boydii; assay: Antifungal activity against Scedosporium boydii FMR 6694 infected in immunosuppressed OF1 mouse assessed as reduction in brain fungal burden at 20 mg/kg, po BID administered 24 hrs postinfection for 10 days measured after 20 days; assay type: functional, organism-based; parameters: dose 20 mg/kg
[13] = system: Scedosporium apiospermum; assay: Antifungal activity against Scedosporium apiospermum CBS 117407 infected in immunosuppressed OF1 mouse assessed as prolonged survival of mouse at 10 mg/kg, po BID administered 24 hrs postinfection for 10 days measured after 20 days; assay type: functional, organism-based; parameters: dose 10 mg/kg; method in brief: as §1
[14] = Antifungal activity against Scedosporium aurantiacum IHEM 15458 by broth dilution method; assay type: functional
[15] = system: Scedosporium apiospermum; assay: Antifungal activity against Scedosporium apiospermum CBS 117407 infected in immunosuppressed OF1 mouse assessed as reduction in brain fungal burden at 40 mg/kg, po BID administered 24 hrs postinfection for 10 days measured after 20 days; assay type: functional, organism-based; parameters: dose 40 mg/kg
[16] = system: Scedosporium aurantiacum; assay: Antifungal activity against Scedosporium aurantiacum CBS 116910 infected in immunosuppressed OF1 mouse assessed as reduction in brain fungal burden at 40 mg/kg, po BID administered 24 hrs postinfection for 10 days measured after 20 days; assay type: functional, organism-based; parameters: dose 40 mg/kg
[17] = Antifungal activity against Scedosporium aurantiacum IHEM 15458 infected in immunosuppressed OF1 mouse assessed as prolonged survival of mouse at 20 mg/kg, po BID administered 24 hrs postinfection for 10 days measured after 20 days; assay type: functional, organism-based; parameters: dose 20 mg/kg; method in brief: as §1
[18] = system: Scedosporium apiospermum; assay: Antifungal activity against Scedosporium apiospermum CBS 117407 infected in immunosuppressed OF1 mouse assessed as reduction in kidney fungal burden at 20 mg/kg, po BID administered 24 hrs postinfection for 10 days measured after 20 days; assay type: functional, organism-based; parameters: dose 20 mg/kg
[19] = system: Scedosporium apiospermum; assay: Antifungal activity against Scedosporium apiospermum CBS 117407 infected in immunosuppressed OF1 mouse assessed as reduction in brain fungal burden at 20 mg/kg, po BID administered 24 hrs postinfection for 10 days measured after 20 days; assay type: functional, organism-based; parameters: dose 20 mg/kg
[20] = system: Scedosporium apiospermum; assay: Antifungal activity against Scedosporium apiospermum IHEM 14464 infected in immunosuppressed OF1 mouse assessed as reduction in kidney fungal burden at 10 mg/kg, po BID administered 24 hrs postinfection for 10 days measured after 20 days; assay type: functional, organism-based; parameters: dose 10 mg/kg
[21] = system: Scedosporium apiospermum; assay: Antifungal activity against Scedosporium apiospermum IHEM 14464 infected in immunosuppressed OF1 mouse assessed as prolonged survival of mouse at 20 mg/kg, po BID administered 24 hrs postinfection for 10 days measured after 20 days; assay type: functional, organism-based; parameters: dose 20 mg/kg; method in brief: as §1
[22] = system: Scedosporium boydii; assay: Antifungal activity against Scedosporium boydii FMR 8627 infected in immunosuppressed OF1 mouse assessed as prolonged survival of mouse at 20 mg/kg, po BID administered 24 hrs postinfection for 10 days measured after 20 days; assay type: functional, organism-based; parameters: dose 20 mg/kg; method in brief: as §2
[23] = system: Scedosporium apiospermum; assay: Antifungal activity against Scedosporium apiospermum IHEM 14464 infected in immunosuppressed OF1 mouse assessed as prolonged survival of mouse at 10 mg/kg, po BID administered 24 hrs postinfection for 10 days measured after 20 days; assay type: functional, organism-based; parameters: dose 10 mg/kg; method in brief: as §1
[24] = system: Scedosporium apiospermum; assay: Antifungal activity against Scedosporium apiospermum IHEM 14464 infected in immunosuppressed OF1 mouse assessed as reduction in brain fungal burden at 40 mg/kg, po BID administered 24 hrs postinfection for 10 days measured after 20 days; assay type: functional, organism-based; parameters: dose 40 mg/kg
[25] = system: Scedosporium boydii; assay: Antifungal activity against Scedosporium boydii FMR 6694 infected in immunosuppressed OF1 mouse assessed as reduction in kidney fungal burden at 10 mg/kg, po BID administered 24 hrs postinfection for 10 days measured after 20 days; assay type: functional, organism-based; parameters: dose 10 mg/kg
[26] = system: Scedosporium apiospermum; assay: Antifungal activity against Scedosporium apiospermum IHEM 14464 by broth dilution method; assay type: functional
[27] = system: Scedosporium boydii; assay: Antifungal activity against Scedosporium boydii FMR 6694 by broth dilution method; assay type: functional

CC[C@@H]([C@H](C)O)n1ncn(-c2ccc(N3CCN(c4ccc(OC[C@@H]5CO[C@@](Cn6cncn6)(c6ccc(F)cc6F)C5)cc4)CC3)cc2)c1=O [POSACONAZOLE]
inactive: Activity [1] | Activity [9] | Activity [12] | Activity [25]
0.5 µg/mL: MIC [26]
2 µg/mL: MIC [14]
1 µg/mL: MIC [27]
active: Activity [2] | Activity [3] | Activity [4] | Activity [5] | Activity [6] | Activity [7] | Activity [8] | Activity [10] | Activity [11] | Activity [13] | Activity [15] | Activity [16] | Activity [17] | Activity [18] | Activity [19] | Activity [20] | Activity [21] | Activity [22] | Activity [23] | Activity [24]
